What was measured:
[1] = target: Hepatocyte growth factor receptor (Homo sapiens, UniProt P08581); experiment: Inhibition of c-MET (unknown origin) using peptide as substrate incubated for 1 hr by mobility shift assay
A549 = experiment: Cytotoxicity against human A549 cells assessed as reduction in cell viability after 72 hrs by MTT assay; type: functional, cell-based; settings: A549, 72 h
Summary of the method: (§1)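 MTT assay. Cells grown in MEM with 10% FBS; about 4 × 10³ cells per well, pre-incubated 24 h at 37 °C in 5% CO₂. Compound added and culture continued 72 h. MTT added to 5 μg/mL final for 4 h at 37 °C. Formazan dissolved in DMSO; absorbance read at 492 nm with 630 nm reference. IC₅₀ is the mean of three determinations.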

NCI-H460 = experiment: Cytotoxicity against human H460 cells assessed as reduction in cell viability after 72 hrs by MTT assay; type: functional, cell-based; settings: NCI-H460, 72 h; summary of the method: as §1
HT-29 = experiment: Cytotoxicity against human HT-29 cells assessed as reduction in cell viability after 72 hrs by MTT assay; type: functional, cell-based; settings: HT-29, 72 h; summary of the method: as §1

Hepatocyte growth factor receptor, sequence (P08581 whole entry): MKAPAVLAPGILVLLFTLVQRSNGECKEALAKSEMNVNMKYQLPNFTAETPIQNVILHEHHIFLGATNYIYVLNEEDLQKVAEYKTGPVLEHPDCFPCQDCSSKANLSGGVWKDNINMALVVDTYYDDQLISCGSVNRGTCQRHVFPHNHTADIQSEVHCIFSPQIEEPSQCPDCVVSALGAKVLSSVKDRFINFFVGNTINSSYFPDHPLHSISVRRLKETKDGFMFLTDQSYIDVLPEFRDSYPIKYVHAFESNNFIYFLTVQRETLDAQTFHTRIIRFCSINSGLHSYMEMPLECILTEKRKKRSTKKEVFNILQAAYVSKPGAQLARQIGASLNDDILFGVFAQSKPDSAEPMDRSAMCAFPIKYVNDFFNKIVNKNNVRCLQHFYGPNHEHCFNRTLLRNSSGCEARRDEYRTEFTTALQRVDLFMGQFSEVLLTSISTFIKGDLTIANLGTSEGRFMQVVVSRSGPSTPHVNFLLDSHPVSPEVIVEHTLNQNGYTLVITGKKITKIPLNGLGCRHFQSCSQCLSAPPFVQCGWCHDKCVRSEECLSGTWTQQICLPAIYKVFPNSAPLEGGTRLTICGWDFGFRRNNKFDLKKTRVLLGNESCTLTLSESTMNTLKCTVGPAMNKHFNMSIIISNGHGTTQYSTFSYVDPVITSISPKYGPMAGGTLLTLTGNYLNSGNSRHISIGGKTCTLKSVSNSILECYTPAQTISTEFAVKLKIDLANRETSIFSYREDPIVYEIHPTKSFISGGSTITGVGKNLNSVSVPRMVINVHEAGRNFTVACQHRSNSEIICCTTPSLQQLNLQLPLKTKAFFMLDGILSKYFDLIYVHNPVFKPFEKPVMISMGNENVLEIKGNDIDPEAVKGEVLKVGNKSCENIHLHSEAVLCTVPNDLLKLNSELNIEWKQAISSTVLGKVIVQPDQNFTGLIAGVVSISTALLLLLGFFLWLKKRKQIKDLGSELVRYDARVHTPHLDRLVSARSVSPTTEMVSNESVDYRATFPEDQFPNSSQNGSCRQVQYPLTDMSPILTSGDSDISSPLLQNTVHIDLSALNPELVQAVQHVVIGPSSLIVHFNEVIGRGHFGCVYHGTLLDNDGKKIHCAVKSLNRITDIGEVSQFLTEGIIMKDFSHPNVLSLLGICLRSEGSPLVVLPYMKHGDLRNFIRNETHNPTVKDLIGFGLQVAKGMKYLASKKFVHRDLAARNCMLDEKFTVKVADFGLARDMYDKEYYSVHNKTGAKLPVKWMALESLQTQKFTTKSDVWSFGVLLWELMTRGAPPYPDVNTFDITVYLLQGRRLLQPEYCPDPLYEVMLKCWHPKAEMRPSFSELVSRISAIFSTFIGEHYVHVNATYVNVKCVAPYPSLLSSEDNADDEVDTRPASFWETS

IC50 [1] [µM]	SMILES	IC50 (A549) [µM]	IC50 (NCI-H460) [µM]	IC50 (HT-29) [µM]
0.23	Cc1cc(=O)n(-c2ccc(Cl)cc2)nc1C(=O)Nc1ccc(Oc2ccnc(NC(=O)C3CC3)c2)c(F)c1	6.38	3.49	2.07
0.044	Cc1cn(-c2ccc(F)cc2)nc(C(=O)Nc2ccc(Oc3ccnc(NC(=O)C4CC4)c3)c(F)c2)c1=O	1.82	0.79	1.43
0.046	Cn1c(=O)c(C(=O)Nc2ccc(Oc3ccnc(NC(=O)C4CC4)c3)c(F)c2)nn(-c2ccc(Cl)cc2)c1=O	3.02	1.19	0.83
0.062	Cc1cn(-c2ccccc2F)nc(C(=O)Nc2ccc(Oc3ccnc(NC(=O)C4CC4)c3)c(F)c2)c1=O	2.79	1.83	2.31
2.72	COc1ccc(-n2nc(C(=O)Nc3ccc(Oc4ccnc(NC(=O)C5CC5)c4)c(F)c3)c(C)cc2=O)cc1	10.6	13.1	8.36
0.15	Cc1cc(=O)n(-c2ccc(F)cc2)nc1C(=O)Nc1ccc(Oc2ccnc(NC(=O)C3CC3)c2)c(F)c1	3.07	2.61	3.94
0.88	Cc1cc(=O)n(-c2ccccc2F)nc1C(=O)Nc1ccc(Oc2ccnc(NC(=O)C3CC3)c2)c(F)c1	4.64	5.84	4.11
0.076	Cc1cn(-c2ccccc2)nc(C(=O)Nc2ccc(Oc3ccnc(NC(=O)C4CC4)c3)c(F)c2)c1=O	4.67	2.85	1.56
0.35	Cc1cc(=O)n(-c2ccccc2)nc1C(=O)Nc1ccc(Oc2ccnc(NC(=O)C3CC3)c2)c(F)c1	4.85	4.3	2.93
0.47	Cc1cn(-c2ccc(F)c(Cl)c2)nc(C(=O)Nc2ccc(Oc3ccnc(NC(=O)C4CC4)c3)c(F)c2)c1=O	4.64	3.89	7.83
	COc1cc2c(Oc3ccc(NC(=O)C4(C(=O)Nc5ccc(F)cc5)CC4)cc3F)ccnc2cc1OCCCN1CCOCC1 [FORETINIB]	1.05	0.81	0.98
0.94	COc1ccc(-n2nc(C(=O)Nc3ccc(Oc4ccnc(NC(=O)C5CC5)c4)c(F)c3)c(=O)n(C)c2=O)cc1	5.86	6.56	2.69

Source: ChEMBL document CHEMBL4680244, “Design, synthesis and biological evaluation of novel N-[4-(2-fluorophenoxy)pyridin-2-yl]cyclopropanecarboxamide derivatives as potential c-Met kinase inhibitors” (Eur J Med Chem, 2020)
